Reference: ChEMBL document CHEMBL4406884, “An anthrone-based Kv7.2/7.3 channel blocker with improved properties for the investigation of psychiatric and neurodegenerative disorders” (Bioorg Med Chem Lett, 2019)
≈ marks a conversion by molar mass, not a printed value.

Experiments:
[1] = molecular target: Voltage-gated potassium channel, KQT; KCNQ2(Kv7.2)/KCNQ3(Kv7.3) (Homo sapiens) (UniProt O43526+O43525); experiment: Inhibition of Kv7.2/7.3 in human tsA201 cells assessed as effect on channel currents at -60 mV holding potential at 1.5 uM by whole cell patch clamp assay relative to control; type: cell-based
[2] = molecular target: Potassium voltage-gated channel subfamily KQT member 2 (Homo sapiens, UniProt O43526); experiment: Inhibition of Kv7.2 in human HEK293 cells incubated for 1 hr by thallium flux assay; type: cell-based
Potassium voltage-gated channel subfamily KQT member 2, sequence (O43526 whole entry): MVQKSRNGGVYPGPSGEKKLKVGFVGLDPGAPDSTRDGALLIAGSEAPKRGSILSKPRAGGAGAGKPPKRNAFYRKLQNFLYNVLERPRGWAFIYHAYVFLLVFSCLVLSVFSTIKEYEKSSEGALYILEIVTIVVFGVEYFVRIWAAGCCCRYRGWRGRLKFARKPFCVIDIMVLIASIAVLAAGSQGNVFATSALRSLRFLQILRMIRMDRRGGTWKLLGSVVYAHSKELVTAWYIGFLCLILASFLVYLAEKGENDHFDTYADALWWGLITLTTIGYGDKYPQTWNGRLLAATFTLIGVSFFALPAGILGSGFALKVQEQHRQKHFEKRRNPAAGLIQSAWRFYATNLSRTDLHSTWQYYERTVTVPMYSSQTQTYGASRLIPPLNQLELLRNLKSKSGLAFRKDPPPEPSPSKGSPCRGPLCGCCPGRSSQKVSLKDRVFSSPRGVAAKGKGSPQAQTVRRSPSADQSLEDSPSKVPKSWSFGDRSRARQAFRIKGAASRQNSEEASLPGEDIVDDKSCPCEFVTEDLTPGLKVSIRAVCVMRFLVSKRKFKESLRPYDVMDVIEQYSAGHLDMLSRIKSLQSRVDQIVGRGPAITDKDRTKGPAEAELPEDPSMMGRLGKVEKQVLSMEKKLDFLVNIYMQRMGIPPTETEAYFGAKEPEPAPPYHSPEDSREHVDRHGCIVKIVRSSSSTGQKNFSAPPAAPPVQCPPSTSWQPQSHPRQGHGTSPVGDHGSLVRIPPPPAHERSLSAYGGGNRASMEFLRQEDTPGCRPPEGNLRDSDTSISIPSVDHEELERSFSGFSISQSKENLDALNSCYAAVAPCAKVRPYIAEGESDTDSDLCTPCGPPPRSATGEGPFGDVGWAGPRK
Summary of the method: (§1)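 HEK-293 cells stably expressing KCNQ2 or hERG were plated overnight, then loaded with Thallos AM dye for 1 h at 22 °C. Compounds (10-point, 3-fold dilutions) were added for 5 min, then Tl₂SO₄/K-gluconate stimulus, read at 1 Hz. F/F0 was vehicle-subtracted and initial slopes fit to a four-parameter logistic. Triplicate wells; mean of three independent experiments.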

[3] = molecular target: Voltage-gated inwardly rectifying potassium channel KCNH2 (Homo sapiens, UniProt Q12809); experiment: Inhibition of ERG in human HEK293 cells incubated for 1 hr by thallium flux assay; type: cell-based; summary of the method: as §1
Voltage-gated inwardly rectifying potassium channel KCNH2, sequence (Q12809 whole entry): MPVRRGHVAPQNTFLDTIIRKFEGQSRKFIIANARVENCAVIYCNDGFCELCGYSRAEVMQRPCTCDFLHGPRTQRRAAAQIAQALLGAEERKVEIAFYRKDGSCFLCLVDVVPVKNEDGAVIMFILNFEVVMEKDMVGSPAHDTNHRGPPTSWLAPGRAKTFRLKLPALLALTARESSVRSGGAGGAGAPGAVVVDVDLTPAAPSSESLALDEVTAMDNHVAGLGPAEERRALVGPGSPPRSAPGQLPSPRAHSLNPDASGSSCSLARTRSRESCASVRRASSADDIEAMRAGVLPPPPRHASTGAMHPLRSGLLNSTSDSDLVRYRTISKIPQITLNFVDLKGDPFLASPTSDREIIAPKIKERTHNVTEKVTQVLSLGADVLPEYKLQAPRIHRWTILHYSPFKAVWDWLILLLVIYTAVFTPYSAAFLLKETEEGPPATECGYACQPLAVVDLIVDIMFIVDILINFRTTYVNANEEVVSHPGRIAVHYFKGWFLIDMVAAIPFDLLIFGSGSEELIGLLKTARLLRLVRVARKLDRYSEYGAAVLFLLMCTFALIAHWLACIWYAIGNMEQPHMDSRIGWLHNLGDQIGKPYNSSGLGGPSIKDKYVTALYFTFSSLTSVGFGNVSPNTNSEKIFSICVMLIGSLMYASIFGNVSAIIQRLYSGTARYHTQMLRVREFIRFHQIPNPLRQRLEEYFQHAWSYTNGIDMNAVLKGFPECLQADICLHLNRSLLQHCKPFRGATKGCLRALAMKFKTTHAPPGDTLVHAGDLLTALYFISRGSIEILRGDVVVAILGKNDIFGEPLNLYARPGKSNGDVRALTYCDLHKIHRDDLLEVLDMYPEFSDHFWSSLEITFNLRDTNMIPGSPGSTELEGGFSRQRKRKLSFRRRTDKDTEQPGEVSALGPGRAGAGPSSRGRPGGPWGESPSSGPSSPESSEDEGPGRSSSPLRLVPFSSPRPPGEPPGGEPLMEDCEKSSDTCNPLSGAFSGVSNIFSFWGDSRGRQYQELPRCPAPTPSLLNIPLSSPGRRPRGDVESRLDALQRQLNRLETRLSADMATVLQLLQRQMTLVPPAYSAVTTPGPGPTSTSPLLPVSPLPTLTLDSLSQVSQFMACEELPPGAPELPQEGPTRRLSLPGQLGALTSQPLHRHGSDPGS

CYP3A4 [4] = molecular target: T1, CYP3A4 (Homo sapiens, UniProt P08684); experiment: Inhibition of CYP3A4 (unknown origin) at 50 uM using DBOMF as substrate measured for each min for 6 mins by fluorescence based assay relative to control; type: ADME; conditions: probe DBOMF
T1 sequence (P08684 whole entry): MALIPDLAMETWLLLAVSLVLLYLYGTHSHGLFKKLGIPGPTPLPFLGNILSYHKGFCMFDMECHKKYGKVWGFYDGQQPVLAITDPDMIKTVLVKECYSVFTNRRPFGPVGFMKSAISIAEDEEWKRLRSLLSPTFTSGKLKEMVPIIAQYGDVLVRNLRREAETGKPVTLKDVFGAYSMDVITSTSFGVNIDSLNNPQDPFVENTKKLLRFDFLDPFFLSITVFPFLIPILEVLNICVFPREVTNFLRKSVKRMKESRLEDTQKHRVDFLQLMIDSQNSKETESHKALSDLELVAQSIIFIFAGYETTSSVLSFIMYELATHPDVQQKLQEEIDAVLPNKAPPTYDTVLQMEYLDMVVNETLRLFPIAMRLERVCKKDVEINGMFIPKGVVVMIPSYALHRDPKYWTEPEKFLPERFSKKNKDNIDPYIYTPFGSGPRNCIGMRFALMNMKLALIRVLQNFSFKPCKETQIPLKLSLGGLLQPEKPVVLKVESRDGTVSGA

[5] = Stability in 1:1 MeCN:0.2N aq. HCl assessed as percent remaining at 0.3 mM and 60 degC incubated for 24 hrs by LC/MS analysis; type: physicochemical; conditions: for remaining at 24 h, 300 µM: 1:1 MeCN:0.2N aq; call rule not given here. HCl, read-out: Stability
Summary of the method: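 Compound in 1:1 CH3CN/0.2 N aqueous HCl with furan-2-carboxylic acid (1 eq) as internal standard, heated at 60 °C. Analysed by LC-MS at set time points. Degradation from UV peak area at 254 nm relative to the internal standard.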

[6] = Metabolic stability in human liver microsomes assessed as percent remaining […] incubated for 1 hr by LC/MS analysis; type: ADME, Microsome
Summary of the method: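 Compound at 10 μM final (from 1 mM DMSO stock) pre-incubated 5 min at 37 °C with NADPH regenerating system in phosphate buffer pH 7.4. Started with human liver microsomes (0.5 mg/mL protein). After 1 h, triplicate aliquots quenched in cold acetonitrile with internal standard. Percent remaining by LC-MS/MS peak-area ratio to internal standard.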

[7] = Kinetic solubility in […] % DMSO/water at 3.2 uM to 100 uM incubated for 18 hrs by spectrometry; type: physicochemical; conditions: for solubility kinetic at 18 h: […] DMSO/water, read-out: Kinetic_solubility
HepG2 = experiment: Cytotoxicity against human HepG2 cells assessed as reduction in cell viability incubated for 18 hrs by celltiter-glo assay; conditions: hepg2, 18 h
HEK293 = experiment: Cytotoxicity against human HEK293 cells assessed as reduction in cell viability incubated for 18 hrs by celltiter-glo assay; conditions: hek293, 18 h
[8] = molecular target: T2, Alpha-1A adrenergic receptor (Homo sapiens, UniProt P35348); experiment: Inhibition of alpha1A adrenergic receptor (unknown origin)
T2 sequence (P35348 whole entry): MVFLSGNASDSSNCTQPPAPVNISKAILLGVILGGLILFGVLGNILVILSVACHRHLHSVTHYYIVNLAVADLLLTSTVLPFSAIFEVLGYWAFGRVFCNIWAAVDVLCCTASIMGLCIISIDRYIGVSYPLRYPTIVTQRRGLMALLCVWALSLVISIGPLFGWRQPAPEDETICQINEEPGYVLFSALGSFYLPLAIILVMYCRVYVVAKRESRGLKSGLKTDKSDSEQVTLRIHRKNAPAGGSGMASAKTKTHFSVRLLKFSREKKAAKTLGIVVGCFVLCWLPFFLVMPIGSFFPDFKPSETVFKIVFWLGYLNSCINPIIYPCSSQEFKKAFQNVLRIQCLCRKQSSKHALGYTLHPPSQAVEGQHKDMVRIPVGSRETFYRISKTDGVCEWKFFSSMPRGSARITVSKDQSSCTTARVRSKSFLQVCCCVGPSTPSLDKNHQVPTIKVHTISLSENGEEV

[9] = molecular target: T3, Alpha-1A adrenergic receptor (Homo sapiens) (UniProt P35348); experiment: Binding affinity to alpha1A adrenergic receptor (unknown origin) at 10 uM relative to control
T3 sequence (whole entry): T2 sequence (P35348 whole entry)

[10] = molecular target: Adrenergic receptor alpha-1 (Homo sapiens) (UniProt P35348+P25100+P35368); experiment: Binding affinity to alpha1 adrenergic receptor (unknown origin) at 10 uM relative to control; type: protein assay
Adrenergic receptor alpha-1 (Homo sapiens), sequence (P25100 whole entry, looked up, one chain of several): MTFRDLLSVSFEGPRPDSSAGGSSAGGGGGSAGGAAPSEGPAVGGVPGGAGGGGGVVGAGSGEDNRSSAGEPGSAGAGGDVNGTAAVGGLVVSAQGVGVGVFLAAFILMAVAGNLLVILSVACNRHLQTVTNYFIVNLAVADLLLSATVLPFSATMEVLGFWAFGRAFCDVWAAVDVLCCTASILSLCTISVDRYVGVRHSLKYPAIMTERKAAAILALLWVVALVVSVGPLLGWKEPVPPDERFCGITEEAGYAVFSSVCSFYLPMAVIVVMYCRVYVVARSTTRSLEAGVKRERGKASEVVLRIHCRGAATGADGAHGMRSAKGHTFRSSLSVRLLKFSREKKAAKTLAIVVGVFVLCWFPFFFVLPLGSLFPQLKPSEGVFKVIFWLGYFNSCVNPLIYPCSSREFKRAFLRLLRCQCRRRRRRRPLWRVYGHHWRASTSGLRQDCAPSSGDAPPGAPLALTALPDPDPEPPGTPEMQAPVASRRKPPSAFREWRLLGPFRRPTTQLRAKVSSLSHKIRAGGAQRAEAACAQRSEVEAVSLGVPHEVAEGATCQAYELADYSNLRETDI
Adrenergic receptor alpha-1 (Homo sapiens), sequence (P35368 whole entry, looked up, one chain of several): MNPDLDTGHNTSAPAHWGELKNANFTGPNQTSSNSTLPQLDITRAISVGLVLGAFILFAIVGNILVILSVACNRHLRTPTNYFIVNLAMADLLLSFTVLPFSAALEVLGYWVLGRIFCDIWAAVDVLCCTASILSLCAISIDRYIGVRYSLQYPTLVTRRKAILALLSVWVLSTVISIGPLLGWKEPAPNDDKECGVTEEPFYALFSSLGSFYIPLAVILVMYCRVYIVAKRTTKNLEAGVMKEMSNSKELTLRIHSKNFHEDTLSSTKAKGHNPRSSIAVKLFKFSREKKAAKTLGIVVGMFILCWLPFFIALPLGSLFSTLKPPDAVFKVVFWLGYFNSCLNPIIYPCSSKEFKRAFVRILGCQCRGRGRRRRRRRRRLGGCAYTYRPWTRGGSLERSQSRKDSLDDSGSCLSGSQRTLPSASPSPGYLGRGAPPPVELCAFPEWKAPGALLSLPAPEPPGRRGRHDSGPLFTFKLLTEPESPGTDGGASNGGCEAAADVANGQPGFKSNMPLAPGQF

CYP3A4 [11] = molecular target: T1, CYP3A4; experiment: Inhibition of CYP3A4 (unknown origin) at 10 uM using DBOMF as substrate measured for each min for 6 mins by fluorescence based assay relative to control; type: ADME; conditions: probe DBOMF
Summary of the method: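 Vivid CYP3A4 Green assay in PBS pH 7.2 with NADP+ regeneration system. Final levels: 5 nM CYP3A4, 2 μM DBOMF substrate, 100 μM NADP+, 10 μM compound. Fluorescence (ex 490/em 520 nm) read every minute for 6 min, four wells per compound.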

D(3) dopamine receptor [12] = molecular target: T4, D(3) dopamine receptor (Homo sapiens, UniProt P35462); experiment: Inhibition of D3 receptor (unknown origin)
T4 sequence (P35462 whole entry): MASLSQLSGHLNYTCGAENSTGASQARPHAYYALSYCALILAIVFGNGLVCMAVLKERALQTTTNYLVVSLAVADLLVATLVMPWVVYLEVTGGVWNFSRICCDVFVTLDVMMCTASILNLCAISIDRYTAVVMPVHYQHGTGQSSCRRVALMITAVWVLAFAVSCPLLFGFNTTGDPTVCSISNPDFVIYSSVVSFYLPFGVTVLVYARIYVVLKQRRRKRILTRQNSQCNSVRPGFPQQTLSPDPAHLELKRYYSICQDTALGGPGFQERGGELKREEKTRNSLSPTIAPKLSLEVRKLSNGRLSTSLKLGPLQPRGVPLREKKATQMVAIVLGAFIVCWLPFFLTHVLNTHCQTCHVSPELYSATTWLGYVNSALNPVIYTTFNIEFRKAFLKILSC

D(3) dopamine receptor [13] = molecular target: T4, D(3) dopamine receptor; experiment: Binding affinity to D3 receptor (unknown origin) at 10 uM relative to control

| SMILES | inhibition [1] [%] | IC50 [2] [µM] | IC50 [3] | inhibition at 0.1 h, 50 µM (CYP3A4 [4]) [%] | remaining at 24 h, 300 µM [5] [%] | Stability [6] [%] | Stability ([5]; buffer, 24 h, 300 µM) [%] | solubility kinetic at 18 h [7] [µM] | CC50 (HepG2) [µM] | CC50 (HEK293) [µM] | Ki [8] [µM] | Activity [9] [%] | Activity [10] [%] | inhibition at 0.1 h, 10 µM (CYP3A4 [11]) [%] | Kinetic_solubility ([7]; buffer, 18 h, 3.2 µM) [µM] | Ki (D(3) dopamine receptor [12]) [µM] | Activity (D(3) dopamine receptor [13]) [%] |
| --- | --- | --- | --- | --- | --- | --- | --- | --- | --- | --- | --- | --- | --- | --- | --- | --- | --- |
| Cc1cc(CC2(Cc3ccnc(C)c3)c3ccccc3C(=O)c3ccccc32)ccn1 | 33 | 0.54 | Not Active | 92 |  |  |  |  |  |  |  |  |  |  |  |  |  |
| O=C1c2ccccc2C(Cc2ccnc(C(F)(F)F)c2)(Cc2ccnc(C(F)(F)F)c2)c2ccccc21 | 6 | 5.6 | Not Active | 95 |  |  |  |  |  |  |  |  |  |  |  |  |  |
| O=C1c2ccccc2C(Cc2c(F)cncc2F)(Cc2c(F)cncc2F)c2ccccc21 | 65 | 0.2 |  | 97 | > 99 |  |  |  |  |  |  |  |  |  |  |  |  |
| O=C1c2ccccc2C(Cc2ccnc(F)c2)(Cc2ccnc(F)c2)c2ccccc21 | 31 | 0.048 |  | 82 |  | 97 | 83 | 27 (≈ 11.1 µg/mL) | 132 | 77 | 1.1 to 3.1 | > 30 | > 30 | 79 |  |  |  |
| O=C1c2ccccc2C(Cc2ccnnc2)(Cc2c(F)cncc2F)c2ccccc21 | 73 | 0.16 |  |  | > 99 | 84 |  |  | > 150 | > 150 |  |  | > 30 | 90 | 27 | > 10 | > 30 |
| O=C1c2ccccc2C(Cc2ccnnc2)(Cc2ccnnc2)c2ccccc21 | 12 | 10 | Not Active | 28 |  |  |  |  |  |  |  |  |  |  |  |  |  |
| O=C1c2ccccc2C(Cc2ccncc2)(Cc2ccncc2)c2ccccc21 | 81 | 0.055 |  |  |  |  |  | 27 (≈ 10.2 µg/mL) |  |  |  |  |  |  |  |  |  |
